Results reported in ChEMBL document CHEMBL3085648, “Enhancement of kinase selectivity in a potent class of arylamide FMS inhibitors” (Bioorg Med Chem Lett, 2013).
Blank lines part the entries; values can stand above or below the compound they belong to.

Legend:
[1] = (§1) Metabolic stability in human liver microsomes assessed as compound remaining after 10 mins; assay type: ADME; details: liver microsomes, read-out: Stability
Method in brief: (§2)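 Compound was incubated with human, mouse or rat liver microsomal preparations. Stability is the percent of compound remaining after 10 min.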

Rattus norvegicus [2] = assay: Toxicity in Sprague-Dawley rat assessed as blood reticulocyte level at 40 mg/kg, po bid after 4.5 days; assay type: organism-based; design: dose 40 mg/kg, route oral; details: in vivo, 108 h
Method in brief: (§3)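 Female Sprague–Dawley rats (150–200 g) were dosed orally bid for 4 days with vehicle (n = 4) or 10–40 mg/kg (n = 3), as a solution at 6 ml/kg in 20% HPβCD. A final dose was given on day 5 and rats were sacrificed 2 h later. Plasma drug level, body weight versus vehicle controls and blood reticulocytes were assessed.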

Rattus norvegicus [3] = assay: Toxicity in Sprague-Dawley rat assessed as body weight loss at 40 mg/kg, po bid after 4.5 days relative to vehicle-treated control; assay type: organism-based; design: dose 40 mg/kg, route oral; details: in vivo, 108 h; method in brief: as §3
Rattus norvegicus [4] = assay: Toxicity in Sprague-Dawley rat at 40 mg/kg, po bid after 4.5 days; assay type: organism-based; design: dose 40 mg/kg, route oral; details: in vivo, 108 h; method in brief: as §3
[5] = Plasma concentration in Sprague-Dawley rat at 40 mg/kg, po bid administered for 5 days measured 2 hrs post last dose; assay type: ADME, organism-based; design: dose 40 mg/kg, route oral; method in brief: as §3
[6] = Plasma concentration in Sprague-Dawley rat at 10 mg/kg, po bid administered for 5 days measured 2 hrs post last dose; assay type: ADME, organism-based; design: dose 10 mg/kg, route oral; method in brief: as §3
[7] = Metabolic stability in rat liver microsomes assessed as compound remaining after 10 mins; assay type: ADME; details: read-out: Stability; method in brief: as §2
[8] = Metabolic stability in mouse liver microsomes assessed as compound remaining after 10 mins; assay type: ADME, Microsome; details: liver microsomes, read-out: Stability; method in brief: as §2
[9] = target: Mast/stem cell growth factor receptor Kit (Homo sapiens, UniProt P10721); assay: Inhibition of KIT (unknown origin)
Sequence of Mast/stem cell growth factor receptor Kit (P10721 whole entry): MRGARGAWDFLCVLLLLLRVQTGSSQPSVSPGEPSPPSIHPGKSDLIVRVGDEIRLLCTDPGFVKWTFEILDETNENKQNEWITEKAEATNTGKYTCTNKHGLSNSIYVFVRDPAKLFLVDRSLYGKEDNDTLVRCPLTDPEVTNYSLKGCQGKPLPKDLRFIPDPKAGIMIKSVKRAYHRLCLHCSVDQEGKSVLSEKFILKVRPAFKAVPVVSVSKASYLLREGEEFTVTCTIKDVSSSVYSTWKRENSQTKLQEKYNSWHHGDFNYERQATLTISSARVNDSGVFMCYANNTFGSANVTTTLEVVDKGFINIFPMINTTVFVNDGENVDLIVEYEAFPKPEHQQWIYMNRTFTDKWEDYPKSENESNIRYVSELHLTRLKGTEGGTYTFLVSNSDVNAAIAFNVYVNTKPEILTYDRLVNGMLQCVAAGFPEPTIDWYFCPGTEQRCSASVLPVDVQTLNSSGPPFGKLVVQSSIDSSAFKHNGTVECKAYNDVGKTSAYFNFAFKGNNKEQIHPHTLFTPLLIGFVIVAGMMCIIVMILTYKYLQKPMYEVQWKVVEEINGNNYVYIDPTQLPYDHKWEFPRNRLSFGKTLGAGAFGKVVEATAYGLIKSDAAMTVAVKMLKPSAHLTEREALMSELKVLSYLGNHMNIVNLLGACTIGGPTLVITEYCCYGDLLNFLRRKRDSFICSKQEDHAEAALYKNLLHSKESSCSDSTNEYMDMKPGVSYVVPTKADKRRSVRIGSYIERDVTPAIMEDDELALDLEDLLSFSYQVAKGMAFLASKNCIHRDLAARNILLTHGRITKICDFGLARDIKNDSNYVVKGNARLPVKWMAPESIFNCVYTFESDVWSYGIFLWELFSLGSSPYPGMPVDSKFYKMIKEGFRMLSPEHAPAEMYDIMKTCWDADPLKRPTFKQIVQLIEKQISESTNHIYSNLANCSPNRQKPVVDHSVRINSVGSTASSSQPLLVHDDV

Mus musculus = assay: Inhibition of CSF-1-induced c-fos gene expression in mouse spleen at 20 mg/kg, po after 6 hrs; assay type: functional
Method in brief: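 In the mouse pharmacodynamic model, compound was given orally. Spleen c-fos mRNA induced by an iv injection of CSF-1 was measured 6 or 8 h after dosing.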

[10] = Tmax in Sprague-Dawley rat at 5 mg/kg, po; assay type: ADME, organism-based; design: dose 5 mg/kg, route oral; details: in vivo
[11] = AUC in Sprague-Dawley rat at 5 mg/kg, po; assay type: ADME, organism-based; design: dose 5 mg/kg, route oral; details: plasma
[12] = Oral bioavailability in Sprague-Dawley rat at 5 mg/kg; assay type: ADME, organism-based; details: in vivo
[13] = Terminal half life in Sprague-Dawley rat at 5 mg/kg, po; assay type: ADME, organism-based; design: dose 5 mg/kg, route oral; details: in vivo, read-out: beta t1/2 (converted)
[14] = Cmax in Sprague-Dawley rat at 5 mg/kg, po; assay type: ADME, organism-based; design: dose 5 mg/kg, route oral; details: in vivo
[15] = Systemic clearance in Sprague-Dawley rat at 1 mg/kg, iv; assay type: ADME, organism-based; design: dose 1 mg/kg, route intravenous; details: in vivo
[16] = Volume of distribution in Sprague-Dawley rat at 1 mg/kg, iv; assay type: ADME, organism-based; design: dose 1 mg/kg, route intravenous; details: in vivo
Liver microsome = assay: as §1; assay type: ADME; details: microsomes, 10 min; method in brief: as §2

remaining at 10 min [1]: 110% | concentration at 2 h [5]: 5160 nM | concentration at 2 h [6]: 680 nM | remaining at 10 min [7]: 63% | remaining at 10 min [8]: 98%
SMILES: CC1(C)CC=C(c2cc(C(C)(C)N3CCN(CCO)CC3)ccc2NC(=O)c2nc(C#N)c[nH]2)CC1
Activity (Rattus norvegicus [2]): Non-toxic | Activity (Rattus norvegicus [3]): Non-toxic | Activity (Rattus norvegicus [4]): Non-toxic

remaining at 10 min [1]: 35% | IC50 [9]: 110 nM | remaining at 10 min [7]: 39%
SMILES: COCCNCC(C)(C)c1ccc(NC(=O)c2nc(C#N)c[nH]2)c(C2=CCC(C)(C)CC2)c1
inhibition in vivo at 20 mg/kg (Mus musculus): 0%

Tmax [10]: 2.8 h | AUC [11]: 690 ng·h/mL | bioavailability [12]: 31% | half-life [13]: 6.5 h | Cmax [14]: 210 nM | clearance [15]: 34 mL/min/kg | Vd [16]: 7.6 L/kg
SMILES: CC1(C)CC=C(c2cc(C(C)(C)N3CCN(CCO)CC3)ccc2NC(=O)c2nc(C#N)c[nH]2)CC1.Cl

Stability (Liver microsome): ND(Insoluble) | IC50 [9]: 40 nM
SMILES: CC(=O)N1CCN(C(C)(C)c2ccc(NC(=O)c3nc(C#N)c[nH]3)c(C3=CCC(C)(C)CC3)c2)CC1
